The species named for assay [1] is Homo sapiens. Kind of assay: Modulation of alpha1beta2gamma2S GABAA receptor (unknown origin) expressed in xenopus oocytes assessed as potentiation of GABA-induced chloride current by two-electrode voltage clamp method. The assay is classed as cell-based.
Assay [2] deals with Enterococcus faecalis. Kind of assay: Antibacterial activity against Enterococcus faecalis ATCC 29212 after 24 hrs using p-iodonitrotetrazolium violet dye. Format: functional. Conditions: ATCC 29212, 24 h. Summed up:
(§1)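 Broth microdilution MIC. Compounds reconstituted in acetone at a 5 mg/mL starting concentration, then serially doubling-diluted in sterile distilled water. Inoculum approx. 1 × 10^6 CFU/mL. Plates sealed and incubated at 37 °C for 24 h. Growth read after adding p-iodonitrotetrazolium violet (0.4 mg/mL); purple-pink means growth. MIC taken as lowest concentration with no growth. Ciprofloxacin positive control (0.01 mg/mL); acetone solvent and culture controls.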

Assay [3] relates to Escherichia coli. Kind of assay: Antibacterial activity against Escherichia coli ATCC 8739 after 24 hrs using p-iodonitrotetrazolium violet dye. Format: functional. The conditions noted are these: ATCC 8739, 24 h. Summed up: as §1
In assay [4] the test system is Klebsiella pneumoniae. The assay is described as follows: Antibacterial activity against Klebsiella pneumoniae ATCC 13883 after 24 hrs using p-iodonitrotetrazolium violet dye. Format: functional. Conditions: ATCC 13883, 24 h. Put shortly: as §1
The test system of assay [5] is Staphylococcus aureus. Kind of assay: Antibacterial activity against Staphylococcus aureus ATCC 25923 after 24 hrs using p-iodonitrotetrazolium violet dye. Format: functional. The conditions noted are these: ATCC 25923, 24 h. Summed up:
as §1

≈ marks a conversion by molar mass, not a printed value. Calls of active or inactive are those of the source. No cut-off for these calls is given here.

Usually MIC stands for the least concentration at which growth counts as inhibited. A high value points to a less susceptible organism. `CC1=CCC[C@H]2[C@](C)(CC/C(C)=C/C(=O)O)[C@@H](C)CC[C@@]12C`: the result in assay [1] was inactive. Also, the MIC in assay [2] was 31.3 mg/L (≈ 103 µM); in assay [3], 15.6 mg/L (≈ 51.2 µM); in assay [4], 93.8 mg/L (≈ 308 µM); in assay [5] it was 15.6 mg/L (≈ 51.2 µM).

Turning to `CC(=O)O[C@@H]1CC[C@@]2(C)[C@@H](CC[C@H](C)[C@]23CC[C@](C)(CC(=O)O)O3)C1(C)C`, the outcome in assay [1] was inactive. For the same molecule, the MIC turned out to be 62.5 mg/L (≈ 164 µM) in assay [2], 125 mg/L (≈ 328 µM) in assay [3], 62.5 mg/L (≈ 164 µM) in assay [4] and 125 mg/L (≈ 328 µM) in assay [5].

Regarding `C[C@H]1CC[C@H]2C(C)(C)CCC[C@]2(C)[C@@]1(O)CCC1=CC(=O)OC1`, the outcome in assay [1] was inactive. Moreover, the MIC was 125 mg/L (≈ 390 µM) in assay [2], 250 mg/L (≈ 780 µM) in assay [3], 62.5 mg/L (≈ 195 µM) in assay [4] and 125 mg/L (≈ 390 µM) in assay [5].

As to `O=C(O)c1cn(C2CC2)c2cc(N3CCNCC3)c(F)cc2c1=O` [CIPROFLOXACIN], the MIC stood at 0.156 mg/L (≈ 0.471 µM) in assay [2], 0.156 mg/L (≈ 0.471 µM) in assay [3], 0.078 mg/L (≈ 0.235 µM) in assay [4] and 0.156 mg/L (≈ 0.471 µM) in assay [5].

In the case of `C[C@@H]1CC[C@@]2(C)[C@H](CC[C@@H]3O[C@@]32C)[C@@]1(C)CCC1=CC(=O)OC1`, the result in assay [1] was inactive.

`C/C(=C\C(=O)O)CC[C@]1(C)[C@@H](C)CC[C@]2(C)[C@H]1CC[C@H]1O[C@]12C`: the outcome in assay [1] was inactive. In addition, the minimum inhibitory concentration (MIC) in assay [2] was 62.5 mg/L (≈ 195 µM); in assay [3], > 250 mg/L; in assay [4] it was 62.5 mg/L (≈ 195 µM); in assay [5], 62.5 mg/L (≈ 195 µM).

For `C[C@H]1CC[C@H]2C(C)(C)[C@H](O)CC[C@]2(C)[C@@]12CC[C@@](C)(CCO)O2`, the result in assay [1] was inactive. Besides, the MIC in assay [2] was 125 mg/L (≈ 385 µM); in assay [3], 125 mg/L (≈ 385 µM); in assay [4] it was 62.5 mg/L (≈ 193 µM); in assay [5], 93.7 mg/L (≈ 289 µM).

`C/C(=C\C(=O)O)CC[C@@]1(C)[C@H](C)CC[C@@]2(C)C(CO)=CCC[C@H]12` (relative stereo): the result in assay [1] was inactive. The MIC worked out at 125 mg/L (≈ 390 µM) in assay [2], 125 mg/L (≈ 390 µM) in assay [3], 93.8 mg/L (≈ 293 µM) in assay [4] and 62.5 mg/L (≈ 195 µM) in assay [5].

As for `C[C@H]1CC=C2[C@@H](CC[C@@H](O)C2(C)C)[C@]1(C)CCC1=CC(=O)OC1`, in assay [1], the result was inactive. For the same molecule, the minimum inhibitory concentration (MIC) in assay [2] was determined as 62.5 mg/L (≈ 196 µM); in assay [3], 125 mg/L (≈ 393 µM); in assay [4], 62.5 mg/L (≈ 196 µM); in assay [5], 93.7 mg/L (≈ 294 µM).

As to `C/C(=C\C(=O)O)CC[C@]1(C)[C@@H](C)CC[C@@]2(C)C(CO)=CCC[C@@H]12`, in assay [1], the outcome was inactive. Moreover, the MIC in assay [2] is 62.5 mg/L (≈ 195 µM); in assay [3], 125 mg/L (≈ 390 µM); in assay [4] it was 625 mg/L (≈ 1950 µM); in assay [5] it was 62.5 mg/L (≈ 195 µM).

`C[C@H]1CC[C@H]2C(C)(C)[C@H](O)CC[C@]2(C)[C@@]12CC[C@](C)(CC(=O)O)O2`: the result in assay [1] was inactive. Further, the MIC was determined as 62.5 mg/L (≈ 185 µM) in assay [2], 125 mg/L (≈ 369 µM) in assay [3], 62.5 mg/L (≈ 185 µM) in assay [4] and 125 mg/L (≈ 369 µM) in assay [5].

As for `C[C@H]1CC[C@H]2C(C)(C)CCC[C@]2(C)[C@@]12CC[C@](C)(CC(=O)O)O2`, the outcome in assay [1] was inactive. The MIC in assay [2] was 125 mg/L (≈ 388 µM); in assay [3], 125 mg/L (≈ 388 µM); in assay [4] it was 46.9 mg/L (≈ 145 µM); in assay [5] it was 62.5 mg/L (≈ 194 µM).
